# GAA850 FXN act = increases GAA850 frataxin promoter reporter activity | activation, % at 6 µM | HEK293 lucGAA850 FXN promoter luciferase reporter, 24 h; percent of 10 µM SAHA response | 0.56% of 360,000 active;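 active means activation above the average of all compounds screened plus 3 SD, cutoff fixed separately per campaign, cut at about 7.5% in these data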;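 further: 0% = DMSO wells and 100% = 10 µM SAHA wells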
# AHR act = activators of human aryl hydrocarbon receptor. 2.5% of 320,000 active. P35869. activation, % at 5 µM. AHR-responsive luciferase reporter cells, luminescence; in the data active means activation above about 47%;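 further: 0% = vehicle wells and 100% = reference agonist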
# Target sequence (P35869 whole entry, looked up): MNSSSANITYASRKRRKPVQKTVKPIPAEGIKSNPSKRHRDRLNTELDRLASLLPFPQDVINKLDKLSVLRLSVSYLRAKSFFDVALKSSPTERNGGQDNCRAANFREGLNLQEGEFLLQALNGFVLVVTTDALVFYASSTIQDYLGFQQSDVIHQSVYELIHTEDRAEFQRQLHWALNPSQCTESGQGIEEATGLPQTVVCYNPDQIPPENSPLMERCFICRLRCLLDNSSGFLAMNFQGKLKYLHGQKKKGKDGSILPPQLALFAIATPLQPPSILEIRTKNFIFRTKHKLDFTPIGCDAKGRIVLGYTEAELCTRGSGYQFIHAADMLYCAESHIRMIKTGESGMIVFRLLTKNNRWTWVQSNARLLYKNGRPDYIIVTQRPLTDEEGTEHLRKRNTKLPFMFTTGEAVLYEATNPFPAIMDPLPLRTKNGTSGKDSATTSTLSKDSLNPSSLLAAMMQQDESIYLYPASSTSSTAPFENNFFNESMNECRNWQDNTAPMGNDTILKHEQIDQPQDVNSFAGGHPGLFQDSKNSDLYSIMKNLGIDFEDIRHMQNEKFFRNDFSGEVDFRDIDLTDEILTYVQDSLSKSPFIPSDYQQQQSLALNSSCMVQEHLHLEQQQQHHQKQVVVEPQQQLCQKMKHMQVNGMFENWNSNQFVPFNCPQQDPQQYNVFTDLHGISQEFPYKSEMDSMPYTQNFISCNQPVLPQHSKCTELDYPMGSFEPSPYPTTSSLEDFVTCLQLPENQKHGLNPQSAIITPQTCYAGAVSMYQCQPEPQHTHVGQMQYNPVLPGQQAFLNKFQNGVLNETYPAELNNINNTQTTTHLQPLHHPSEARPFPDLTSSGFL
# ABCB6 inh 2 = blocks the human ABCB6 transporter; AID 602162; Q9NP58; K562-ABCB6 porphyrin accumulation, flow cytometry, 1 h; hits give low values; fluorescence ratio to DMSO, % at 10 µM; 0.19% of 360,000 active;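 active means fluorescence ratio to DMSO below 75%, the collection mean minus 3 SD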;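 further: signal is porphyrin accumulated inside mitochondria; 100% equals median channel fluorescence of DMSO control wells; lower ratio means ABCB6 inhibition with less porphyrin fluorescence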
# STAT3 act = activators of IL-6 induced STAT3 signaling; U3A cells, IL-6 STAT3-luciferase reporter, luminescence; 100% = signal with IL-6 EC80 alone; activation (% of control), % at 5.6 µM; 0.91% of 190,000 active; AID 871;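 active means activation above the screen-wide mean of compound activation plus 3 SD, cut at about 130% in these data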;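 further: 0% = background luminescence of wells with medium and substrate only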
#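 Test system: human U3A cells carrying STAT3-luciferase construct; control set: IL-6-only wells as 100% reference; timing: compound pre-incubation 1 h before IL-6, then 6 h stimulation at 37 °C; also added: IL-6 stimulus at 33 ng/mL final; evaluation: % activation versus median of IL-6-stimulated wells; detection: reporter luminescence signal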
# AHR act cf = human AHR activation, confirmation; activation, % at 9 µM; 87% of 2,300 active; shares compounds with AHR act; human cells, AHR-responsive luciferase reporter, luminescence; in the data active means activation above about 49%;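 further: HepG2 hepatoma cells carrying a DRE-driven firefly luciferase reporter; 0% = vehicle wells and 100% = reference agonist wells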
# PXR counter = PXR activation, counter-screen for AHR activators | shares compounds with AHR act | cell-based PXR reporter, luciferase luminescence | activation, % at 11.6 µM | 88% of 2,300 active | AID 434939; in the data active means activation above about 11%;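 further: human hepatoma DPX-2 cells expressing full-length human PXR; 0% = DMSO and 100% = reference agonist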
# An asterisk follows results filed as active; nt = not tested or not shown. This is a sample that favours compounds with a hit; in the whole collection about 3.3% have one here.
SMILES,GAA850 FXN act,AHR act,ABCB6 inh 2,STAT3 act,AHR act cf,PXR counter
COc1ccc(/C=N\NC(=O)c2ccccc2Br)cc1COc1ccc(F)cc1,0.1,0.6,95.0,nt,nt,nt
O=C(N/N=C\c1cc2c(cc1Cl)OCO2)c1cccnc1,-1.0,80.0*,96.0,nt,79.3*,13.3*
NC(=S)c1csc(CCNC(=O)c2ccccc2)n1,0.8,nt,107.0,nt,nt,nt
CC(=O)c1c(C)[nH]c(C(=O)Nc2cc(C)ccc2C)c1C,0.3,118.4*,100.0,93.3,92.6*,37.9*
CCc1ccc(N(C(=O)c2ccco2)C(C(=O)NC2CCCC2)c2ccco2)cc1 (stereo not drawn),-0.2,4.5,110.0,107.2,nt,nt
Cc1ccc(Nc2ccc(-n3ccnc3)nn2)cc1C,0.1,90.9*,99.0,96.9,47.7*,-0.7
Cc1cccc(C)c1OCCOC(=O)c1ccc(S(=O)(=O)N2CCCC2)cc1,0.1,nt,97.0,nt,nt,nt
CCn1ncc(Br)c1C(=O)Nc1ccc(OC(F)(F)F)cc1,1.9,95.7*,100.0,nt,91.4*,20.5*
COc1ccccc1Nc1nc(NCCO)nc(N)c1[N+](=O)[O-],-0.9,97.2*,91.0,nt,127.5*,nt
Cc1cc(C(=O)Nc2ccncc2)c2ccccc2n1,-0.4,8.3,102.0,nt,nt,nt
O=C(NCc1cccnc1)c1cnc2sccn2c1=O,1.9,80.9*,99.0,103.0,39.7,4.1
COc1ccc(/C=N/NC(=O)CCn2nnc3ccccc32)cc1,0.1,2.4,98.0,nt,nt,nt
COc1ccc(/C=C/C(=O)c2cc(F)ccc2OC(=O)c2ccccc2)cc1OC,3.9,8.8,81.0,130.2,nt,nt
Cn1c(SCC(=O)NCc2ccc(F)cc2)nc2c([nH]c3ccccc32)c1=O,nt,126.3*,nt,133.3*,96.9*,90.5*
Cn1c(=O)[nH]c2nnc(-c3ccc(Cl)c(Cl)c3)nc2c1=O,3.2,112.0*,97.0,nt,42.5,15.3*
c1ccc(CN2CCN(c3ncnc4nc[nH]c34)CC2)cc1,1.0,2.0,101.0,99.0,nt,nt
Cc1cc(N2CCCCC2)nc(-c2ccc(Br)cc2)n1,3.2,80.1*,96.0,79.1,108.8*,3.2
C/C(=C1/C(=O)N(c2ccc([N+](=O)[O-])cc2)N=C1c1ccccc1)N(C)C,nt,87.4*,nt,100.9,36.5,28.8*
Cc1ccc(-c2nc3ccccn3c2NCc2ccc3c(c2)OCO3)cc1,3.9,108.8*,96.0,105.4,78.9*,84.5*
NC(=Nc1ccccc1)NC(=O)c1nc(Cl)c(N)nc1N,5.6,85.5*,101.0,nt,29.8,35.4*
Cc1nc(NC2=NCN(CC3CCCO3)CN2)nc2ccccc12 (stereo not drawn),nt,nt,nt,101.2,nt,nt
COc1ccc(-n2nc3cc(C)c(NC(=O)CC(C)C)cc3n2)cc1,nt,nt,nt,99.0,nt,nt
O=c1cc(-c2ccccc2)oc2ccccc12,5.0,39.1,97.0,nt,nt,nt
CC(=O)Nc1cc(-c2nn3c(C)nnc3s2)ccc1C,1.6,99.0*,104.0,105.9,88.6*,11.1*
CCn1cc(Br)c(C(=O)Nc2ccc(F)cc2F)n1,0.6,99.3*,96.0,nt,130.2*,13.2*
SMILES,GAA850 FXN act,AHR act,ABCB6 inh 2,STAT3 act,AHR act cf,PXR counter
CCCn1c(/C=C/c2ccccc2)nc2ccccc21,3.8,88.0*,98.0,111.7,118.0*,45.1*
Fc1cccc2sc(Nc3nc4cc5c(cc4s3)OCO5)nc12,4.6,130.1*,99.0,115.2,120.7*,12.1*
Cc1ccc(OCCC(=O)OC(C)C(=O)Nc2ccc(Cl)cn2)cc1 (stereo not drawn),1.5,0.7,102.0,nt,nt,nt
NNC(=O)c1nc2ccccc2s1,2.1,nt,107.0,nt,nt,nt
CNc1sc(C(=O)c2ccccc2F)c(N)c1-c1nc2ccccc2s1,1.1,89.9*,105.0,112.4,87.6*,48.0*
Cc1noc(C)c1C(=O)Nc1sc(C)c(-c2ccccc2)c1C#N,1.3,21.5,99.0,98.2,nt,nt
Nc1cc(-c2ccc(Br)cc2)[nH]n1,0.1,84.2*,98.0,111.2,131.7*,10.8*
COC(=O)c1ccc(NC(=O)C(=O)c2c[nH]c3ccccc23)cc1,2.0,30.1,100.0,nt,nt,nt
COc1ccc2nc(C)cc(N/N=C/c3ccc(F)cc3)c2c1,-13.5,79.5*,108.0,nt,69.4*,nt
Cn1c(=O)n(CCc2ccccc2)c(=O)c2c1nc1n2CCCN1Cc1ccccc1,-1.0,119.1*,96.0,89.7,82.6*,149.5*
c1ccc(Nc2nc(-c3ccccn3)cs2)cc1,2.1,116.3*,83.0,108.4,52.6*,nt
Clc1ccc(Nc2nc3ccccc3n3nnnc23)cc1,1.5,81.2*,94.0,105.2,104.3*,50.4*
CCOc1ccc(/C=C/C(=O)c2c(O)cc(C)oc2=O)cc1,2.9,83.0*,100.0,nt,9.8,15.5*
CCC(C)c1ccccc1NC(=O)c1[nH]c(C)c(C(C)=O)c1C (stereo not drawn),4.2,29.4,86.0,nt,nt,nt
O=C(CCNC(=O)c1ccccc1)Nc1ccc(S(=O)(=O)Nc2ncccn2)cc1,-2.5,-0.6,101.0,nt,nt,nt
CCn1ncc(Br)c1C(=O)Nc1ccccc1C(F)(F)F,-0.3,88.2*,111.0,nt,91.9*,23.4*
CCOC(=O)N/N=C/c1c(C)c(C(=O)c2ccc(F)cc2)n2ccccc12,0.1,83.7*,99.0,88.4,104.4*,74.5*
O=S(=O)(O)c1ccc(Cl)c(Cl)c1,0.4,nt,103.0,nt,nt,nt
CCOc1ccc(Nc2nc(-c3cccnc3)cs2)cc1,2.4,114.6*,96.0,nt,180.9*,14.2*
CCOC(=O)c1ccc(Nc2ncnc3ccc(C)cc23)cc1,-2.5,34.1,191.0,92.9,nt,nt
[O-]/[N+](=C/c1cccnc1)c1ccc(Br)cc1,3.2,93.2*,104.0,113.9,117.3*,18.1*
CCOC(=O)C1CCCN(S(=O)(=O)c2ccc3c(c2)N(C)C(=O)CC(=O)N3C)C1 (stereo not drawn),-2.4,-0.1,99.0,nt,nt,nt
CC(=O)Nc1cc(-c2cccc(F)c2)cn2c(-c3ccc(F)c(Cl)c3)cnc12,0.3,nt,113.0,nt,nt,nt
COc1ccccc1NC(=O)c1ccccc1C(=O)Nc1ccccc1OC,-0.8,-0.7,108.0,nt,nt,nt
Cc1cc(C[n+]2cc(Br)ccc2N)c2ncccc2c1,1.0,11.2,95.0,nt,nt,nt
CC(=O)c1c(C)[nH]c(C(=O)Nc2ccc(F)cc2F)c1C,1.4,97.8*,102.0,nt,131.0*,37.7*
COc1ccc2[nH]c3c(=O)n4c(nc3c2c1)SCCC4,-1.3,24.6,91.0,82.9,nt,nt
Cc1ccc(NC(=O)C(C)N2CCCc3ccccc32)cc1S(=O)(=O)N1CCOCC1 (stereo not drawn),-3.8,nt,100.0,nt,nt,nt
O=C(CNC(=O)c1ccc(Cl)cc1)NNc1c(F)c(F)cc(F)c1F,-0.5,-0.5,99.0,nt,nt,nt
